The EternaBench riboswitch data

Experiments:
MS2 coat protein [1] = assay: apparent Kd, MS2 coat protein; higher = weaker binding; RNA-MaP array
Summary of the method: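 Incubations were done at room temperature with fluorescently labeled MS2 coat protein at 1.5 nM to 3 μM and designed RNAs transcribed on an Illumina sequencing chip from sequenced DNA templates, with or without input ligand. Apparent Kd is the median of binding curves fitted for each cluster. Designs with fewer than 10 measured clusters were excluded.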

MS2 coat protein [2] = assay: apparent Kd, MS2 coat protein; higher = weaker binding; RNA-MaP array; FMN 200 µM where present; settings: designed as: ON switch for flavin mononucleotide
Summary of the method: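 Designs were transcribed by stalled E. coli RNA polymerase on Illumina sequencing-chip clusters. They were titrated with SNAP-549-labelled MS2 coat protein from 0.7 or 1.5 nM, doubling to 3 µM, without and then with constant ligand. Buffer: 100 mM Tris-HCl pH 7.5, 80 mM KCl, 4 mM MgCl2, BSA, DTT, yeast tRNA, Tween-20. Green signal was normalised to red-channel RNA signal and control-cluster median Fmax. Apparent Kd is the median of filtered per-cluster binding-curve fits.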

[3] = designed as: OFF switch for flavin mononucleotide, no ligand
[4] = ligand present: flavin mononucleotide, designed as: OFF switch for flavin mononucleotide
[5] = designed as: ON switch for theophylline, no ligand
[6] = ligand present: theophylline, designed as: ON switch for theophylline
[7] = designed as: ON switch for flavin mononucleotide, no ligand
[8] = ligand present: flavin mononucleotide, designed as: ON switch for flavin mononucleotide
[9] = designed as: OFF switch for theophylline, no ligand
[10] = ligand present: theophylline, designed as: OFF switch for theophylline

Sequence	apparent Kd (MS2 coat protein [1]; [3]) [nM]	apparent Kd (MS2 coat protein [1]; [4]) [nM]	other results
AUGUGAGGACAUGAGGAUCACCCAUGUCGGGAACCUCUCGCAGAGGAUAUUCGAGAAGCAACGUUGAAGAAGGCUGGCGAAACC	18.1	13.7	
AAAAUAGCAGGAUAUACAUGAGGAUCACCCAUGUCAAGACAGCACGGUGCAAGGUAGGGUAGAAGGGCUAAUUG	22.8	30.1	
UGACCACAUGAGGAUCACCCAUGUCAGGAUAUAGGUACACUGGUACAGCCUUUUCGGCCUAGAAGGGACUCUCU	9.09	8.42	
CCUCAGCAAUUGGAUACCAGUACAUCGUAAGACAUGAGGAUCACCCAUGUGGGCUUGACAUACCCUUGGCAGCCAUCCUUGAUCC			apparent Kd (MS2 coat protein [1]; [5]): 234 nM; apparent Kd (MS2 coat protein [1]; [6]): 252 nM
AACUAAAACGAUAGUCGACAUGAGGAUCACCCAUGUACAAAACAGGAUAUAAGAUUACCGGUGUGUAAGAAGGGUUUGCUAUCA			apparent Kd (MS2 coat protein [1]; [7]): 15.2 nM; apparent Kd (MS2 coat protein [1]; [8]): 12.6 nM
UCAGCACAUGAGGAUCACCCAUGUCGUGAUACCAGCCUGUGCGAAGGCCCUUGGCAGCACAGUCCCGAUUUGCUUAUAUGCACUU			apparent Kd (MS2 coat protein [1]; [5]): 35.7 nM; apparent Kd (MS2 coat protein [1]; [6]): 36.9 nM
GUUCGCUGAGGAUAUACAUGAGGAUCACCCAUGUUCAAGUCUCGUGACUGUUCCCAGCGUAGAAGGCAGCGGUG	7.62	8.85	
CAUCGGGCGGUAAAUGGCGGGUACGGUGAUACCAGUUUUUGAUUUAACCCUUGGCAGCACUAUACAUGAGGAUCACCCAUGUAAU			apparent Kd (MS2 coat protein [1]; [9]): 17.9 nM; apparent Kd (MS2 coat protein [1]; [10]): 30 nM
UCGCCGCUGGAGACAUGAGGAUCACCCAUGUGGUCUUUCGUAAGAAGGUGCCUAUAGAACUUUUGCAAGGAUAUUACGCCGGAG	217	113	
GUAAGACAAGGCAAGGAUAUGCCCUAAUGGACAUGAGGAUCACCCAUGUGGUUGCAUAAUCAAAAGCAGAAGGUGCUACAACACGG			apparent Kd (MS2 coat protein [1]; [7]): 48.3 nM; apparent Kd (MS2 coat protein [1]; [8]): 38.8 nM
UUAUGUCGGUAGGAUAUUAGACGUGGUUAUACGUAAGAAGGACCAACAUGAGGAUCACCCAUGUGAGAUAGUUC	14.4	24.7	
GAUGGUGUCAAGGAUAUUCCUAGCGGCUCGUUCGAAGAAGGUGAUACAUGAGGAUCACCCAUGUCCCUCCAUUU	18.2	16.9	
CGGGAACGAUAUGAUACCAGCCUGCGAAAGAAUGCUUAGUACAUGAGGAUCACCCAUGUAGGCCCUUGGCAGCAUCGACUCAAGU			apparent Kd (MS2 coat protein [1]; [9]): 14.8 nM; apparent Kd (MS2 coat protein [1]; [10]): 19.7 nM
UGUCGAUGAUCCAAGGAUAUAUGGAUGCUGACAUGAGGAUCACCCAUGUCCCGAGAAAUCAUUAAAUAGAAGGUGGGCUAUGGCAA			apparent Kd (MS2 coat protein [1]; [7]): 45.9 nM; apparent Kd (MS2 coat protein [1]; [8]): 21.2 nM
AUAAUCAAAGGAUAUGGCUAAGCACACAUGAGGAUCACCCAUGUGAUCGUUCGUACAGUUCCAGAAGGUUGGUCCA	15	13.3	
ACCAUGUGACAGGAUAUGUUUCUCUCAAUAAACACAGAAGGGUCUACAUGAGGAUCACCCAUGUGUAUUCUACC	72.6	64.3	
GUGAGACAUGAGGAUCACCCAUGUUAGGAUAUUAAACUGGUUUAGUCUGUGACCGACGUAAGAAGGAACUUGAU	13.1	11.7	
AUAUUCGUUCAGGAUAUGUUAAGCUCACGCCUAACAGAAGGGAAUACAUGAGGAUCACCCAUGUGGUGAUGGGA	498	426	
UAAAGGUUCCAGAAGGCCACGACUCGAUCCUGUGGAGGAUAUGGGACAUGAGGAUCACCCAUGUCUGGUGGAUUACAUCCCACA			apparent Kd (MS2 coat protein [1]; [7]): 20.4 nM; apparent Kd (MS2 coat protein [1]; [8]): 32.2 nM
ACAACAAAACAGAAGGCCUUAAAUUACAUGAGGAUCACCCAUGUUACACUAUACAAACAGAACAAGGAGGAUAUGUAAGACUGA			apparent Kd (MS2 coat protein [1]; [7]): 19.9 nM; apparent Kd (MS2 coat protein [1]; [8]): 8.65 nM
CCAAUGCAAGGAUAUACAAAAGACUCACUAAAUAGAACAAAACAUGAGGAUCACCCAUGUAGAAGGUGCUGAAC	12.3	13.6	
AUCGCGACCCAGAAGGGAAGUCGGUGAAGCGGUUCAGGAUAUGGGCAGAGGACAUGAGGAUCACCCAUGUGCAUGUAUUCGGCA			apparent Kd (MS2 coat protein [1]; [7]): 17.2 nM; apparent Kd (MS2 coat protein [1]; [8]): 13.7 nM
CCAGCUAAAGGAUAUACUGCCGGUGUUAUGUAAUAAUUGCAACAUGAGGAUCACCCAUGUAGAAGGUAAGUGAA	11	9.45	

Sequence	apparent Kd (MS2 coat protein [1]; [3]) [nM]	apparent Kd (MS2 coat protein [1]; [4]) [nM]	other results
GCUGAACAUGAGGAUCACCCAUGUCCGGAUACCAGCGGACCUCAUCGCCCUUGGCAGCCGAACCAACAGCUUGUGGUGUUCACUC			apparent Kd (MS2 coat protein [1]; [5]): 35.4 nM; apparent Kd (MS2 coat protein [1]; [6]): 49.9 nM
GAAUGUUGGAAGAAGGCACGCCCUGCAUGGCGGUGAGGAUAUUCCGUACUUGGAGUGGAAACAUGAGGAUCACCCAUGUAAGUA	36.8	37	
GUCUAAGGCCAAGGAUAUUGCGUACUUGCGGAUGAUAGUAGAAAACAUGAGGAUCACCCAUGUCACAAGAAGGUGGUCCUGGGA	323	176	
GUUGCACAUGAGGAUCACCCAUGUUUGGAUACCAGUCUCUGUAAUGACCCUUGGCAGCCACCAUAGACGCUUGAGUAGAGCCUGA			apparent Kd (MS2 coat protein [1]; [5]): 15 nM; apparent Kd (MS2 coat protein [1]; [6]): 16 nM
AGCUGGGCUGAGAAGGCGUAUCGCUGUUAAGUGACAUGAGGAUCACCCAUGUAAUUACGAGGCUACGAGGAUAUCAACUAUGGA			apparent Kd (MS2 coat protein [1]; [7]): 35.1 nM; apparent Kd (MS2 coat protein [1]; [8]): 15.5 nM
AAGCUUCAACUUCAUUCACAUGAGGAUCACCCAUGUGAUCCGAGAAGGUUUCACUAGAAUUCUGAAAAGGAUAUCGAUCACAAU	16.2	19.7	
AUAACGACUUCAGGAUAUCUAAUAUGGCCUAUAUGCUGAAAACAUGAGGAUCACCCAUGUCAAGGAGAGAAGGGAAGACAAACA	13.3	10.2	
AAUGGAGUCGAGAAGGCAGCGACCCACUAAACCUGAGGAUAUCGUCUCCGAAAAUGGGUGGGUGUACAUGAGGAUCACCCAUGU	95.2	122	
GUGGCUUCGGUGAGGAUAUGUCCGAUAAAACUGAGACAGAAGGCACAUGAGGAUCACCCAUGUAGCGUUGAUUC	17.5	44.5	
ACCAUCACAUGAGGAUCACCCAUGUAAAUAACUACAUAGACGGAGGAUAUCACAAUAACAGCGAAAGAGAAGGCCGGUGUAAAA			apparent Kd (MS2 coat protein [1]; [7]): 11.5 nM; apparent Kd (MS2 coat protein [1]; [8]): 8.1 nM
UUUAACAAGAACGUCCUGAGUGACAAGCUACGAGGACCGGUACGGCCGCCACUCGUACCAAAACAUGAGGAUCACCCAUGUUAAA			apparent Kd (MS2 coat protein [1]; designed as: OFF switch for tryptophan, no ligand): 17.4 nM; apparent Kd (MS2 coat protein [1]; ligand present: tryptophan, designed as: OFF switch for tryptophan): 17.8 nM
UAAAUUGAAGGAUAUACAUGAGGAUCACCCAUGUAAGAAAUACAUGAAAAUAACAACAGUAGAAGGUCAAAACU	15.9	12.7	
UUCUGUUCCAAGAAGGUCAAAAUUGAUGCCUCUGAAGGAUAUUGGACAGCCAAGGUCUGUGACAUGAGGAUCACCCAUGUUCAG			apparent Kd (MS2 coat protein [1]; [7]): 6.72 nM; apparent Kd (MS2 coat protein [1]; [8]): 6.14 nM
UGGCCGUAGAAGAAGGAGGACACCGUUUUGUCACGGACAUGAGGAUCACCCAUGUAGAUAAUUGCCUAGGAUAUUCGCUCAUUU			apparent Kd (MS2 coat protein [1]; [7]): 15.9 nM; apparent Kd (MS2 coat protein [1]; [8]): 7.52 nM
AAUAUAAACGUCAGGAUAUUCACGAUAAACAAAUAGAAGAAGGGACAUGAGGAUCACCCAUGUAAACAUGAGUA	11.6	18.3	
UUGUGACAUGAGGAUCACCCAUGUGAGGAUAUUCUGCUUGUGGAUAGUACGACUUGAUGAAGAAGGCACGUUAU	34.7	33.3	
GUAUUGUAAGGAUAUAGUAGGCCAGUACGAAGGCUUGAGCACUAGAAGGUACAUGAGGAUCACCCAUGUGGUGG	401	146	
UAAUUCACUAUUCACGGUCCGAUGUUCGAUACCAGAUCAUUUCGAAUCCCUUGGCAGCGAUUAACAUGAGGAUCACCCAUGUAAC			apparent Kd (MS2 coat protein [1]; [9]): 32.2 nM; apparent Kd (MS2 coat protein [1]; [10]): 83.9 nM
UCCGUUGUAGGAUAUACAUGAGGAUCACCCAUGUAAUGUGGGCAAUUAUAAACUUACUGUAGAAGGACAGAGUG	493	555	
AUUAUGCAGUGAGAGGAUAUCAUCGAUAAGACAUGAGGAUCACCCAUGUGUGUCAGGGUUACACAUGAGAAGGCUCACCAAACUUU			apparent Kd (MS2 coat protein [1]; [7]): 7.28 nM; apparent Kd (MS2 coat protein [1]; [8]): 7.49 nM
AGGCGCAACGUAGGAUAUACCGGCAUUGUCCAAGUAGAAGGACGUUGUGAUCGCUAGGUAACAUGAGGAUCACCCAUGUCUUAC			apparent Kd (MS2 coat protein [1]; [7]): 6.96 nM; apparent Kd (MS2 coat protein [1]; [8]): 5.8 nM
GCGAGCAUACAGAAGGGAUCGUCGUAGCGGCUGUCAGGAUAUGUAGCUUGGCCUAAACAUGAGGAUCACCCAUGUAUAAUGCUA			apparent Kd (MS2 coat protein [2]; no ligand): 175 nM; apparent Kd (MS2 coat protein [2]; ligand present: flavin mononucleotide): 21 nM
